Compound in series [1]: C=C(F)c1sc(CNCCCNc2cc(=O)c3ccccc3[nH]2)c(C)c1Br
The experiment in a line: Activity of streptococcus aureus MetRS I57N, V242F mutant by scintillation proximity assay in presence of tRNA. Conditions: Staphylococcus aureus. In general terms: In a scintillation proximity assay essentially only radioactivity close to the scintillant gives light.

Compound in series [2]: C=C(F)c1sc(CNCCCNc2cc(=O)c3ccccc3[nH]2)c(C)c1Br
The experiment in a line: Ratio of Kcat to Km for Staphylococcus aureus MetRS I57N V242F mutant in presence of tRNA. In short, it runs like this:
(§1)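 Purified recombinant S. aureus MetRS was assayed by tRNA aminoacylation at 30°C for 1 to 7.5 min to obtain initial rates. Buffer was Tris pH 8.0 with Mg acetate, 2.5 mM ATP, KCl, DTT, BSA, [3H]methionine and crude E. coli tRNA. Reactions were EDTA-stopped, and charged tRNA was read by scintillation proximity with polylysine beads at pH 2.0.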

Compound in series [3]: C=C(F)c1sc(CNCCCNc2cc(=O)c3ccccc3[nH]2)c(C)c1Br
The experiment in a line: Activity of Staphylococcus aureus MetRS I57N, V242F mutant by ATP:PPi exchange assay in presence of methionine. In short, it runs like this: (§2)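 Purified S. aureus MetRS (wild type or mutant; E. coli-expressed, ammonium sulfate cut, anion exchange) at 30 nM. ATP:PPi exchange at 30°C in 100 mM Tris-HCl pH 8.0, 5–10 mM Mg acetate, 80 mM KCl, 2.5 mM DTT, [32P]PPi plus cold PPi equal to ATP. Quenched with EDTA over 1–10 min, PEI-cellulose TLC, phosphorimager. Initial velocities versus varied ATP or methionine fit to Michaelis-Menten.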

Compound in series [4]: C=C(F)c1sc(CNCCCNc2cc(=O)c3ccccc3[nH]2)c(C)c1Br
The experiment in a line: Ratio of Kcat to Km for Staphylococcus aureus MetRS I57N V242F mutant in presence of methionine. The procedure, abridged: (§3)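 Purified recombinant S. aureus MetRS (30 nM) was assayed by ATP:PPi exchange at 30°C in Tris pH 8.0 with Mg acetate, KCl and DTT. [32P]PPi was matched to ATP, and ATP or methionine was varied. Time points from 1 to 10 min were quenched with EDTA, separated by PEI-cellulose TLC and read by phosphorimager. Initial rates were fitted to Michaelis-Menten.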

Compound in series [5]: C=C(F)c1sc(CNCCCNc2cc(=O)c3ccccc3[nH]2)c(C)c1Br
The experiment in a line: Activity of Staphylococcus aureus MetRS I57N, V242F mutant by ATP:PPi exchange assay in presence of ATP. The procedure, abridged: as §2

Compound in series [6]: C=C(F)c1sc(CNCCCNc2cc(=O)c3ccccc3[nH]2)c(C)c1Br
The experiment in a line: Ratio of Kcat to Km for Staphylococcus aureus MetRS I57N V242F mutant in presence of ATP. The procedure, abridged:
as §3

Compound in series [7]: C=C(F)c1sc(CNCCCNc2cc(=O)c3ccccc3[nH]2)c(C)c1Br
The experiment in a line: Activity of streptococcus aureus MetRS I57N, G54S mutant by scintillation proximity assay in presence of tRNA. The note with it: Staphylococcus aureus.

Compound in series [8]: C=C(F)c1sc(CNCCCNc2cc(=O)c3ccccc3[nH]2)c(C)c1Br
The experiment in a line: Activity of Staphylococcus aureus MetRS I57N, G54S mutant by ATP:PPi exchange assay in presence of methionine. The procedure, abridged: as §2

Compound in series [9]: C=C(F)c1sc(CNCCCNc2cc(=O)c3ccccc3[nH]2)c(C)c1Br
The experiment in a line: Ratio of Kcat to Km for Staphylococcus aureus MetRS I57N G54S mutant in presence of ATP. The procedure, abridged:
as §3

Compound in series [10]: C=C(F)c1sc(CNCCCNc2cc(=O)c3ccccc3[nH]2)c(C)c1Br
The experiment in a line: Ratio of Kcat to Km for Staphylococcus aureus MetRS I57N G54S mutant in presence of tRNA. The procedure, abridged:
as §1

Compound in series [11]: C=C(F)c1sc(CNCCCNc2cc(=O)c3ccccc3[nH]2)c(C)c1Br
The experiment in a line: Ratio of Kcat to Km for Staphylococcus aureus MetRS I57N G54S mutant in presence of methionine. In short, it runs like this:
as §3

Compound in series [12]: C=C(F)c1sc(CNCCCNc2cc(=O)c3ccccc3[nH]2)c(C)c1Br
The experiment in a line: Activity of Staphylococcus aureus MetRS I57N, G54S mutant by ATP:PPi exchange assay in presence of ATP. In short, it runs like this: as §2

B1: Methionine--tRNA ligase (Staphylococcus aureus subsp. aureus MW2), Q8NY00 I57N,V242F (protein)
chain: MAKETFYITTPIYYPSGNLHIGHAYSTVAGDVIARYKRMQGYDVRYLTGTDEHGQKNQEKAQKAGKTEIEYLDEMIAGIKQLWAKLEISNDDFIRTTEERHKHVVEQVFERLLKQGDIYLGEYEGWYSVPDETYYTESQLVDPQYENGKIIGGKSPDSGHEVELVKEESYFFNISKYTDRLLEFYDQNPDFIQPPSRKNEMINNFIKPGLADLAVSRTSFNWGVHVPSNPKHVVYVWIDALFNYISALGYLSDDESLFNKYWPADIHLMAKEIVRFHSIIWPILLMALDLPLPKKVFAHGWILMKDGKMSKSKGNVVDPNILIDRYGLDATRYYLMRELPFGSDGVFTPEAFVERTNFDLANDLGNLVNRTISMVNKYFDGELPAYQGPLHELDEEMEAMALETVKSYTESMESLQFSVALSTVWKFISRTNKYIDETTPWVLAKDDSQKDMLGNVMAHLVENIRYAAVLLRPFLTHAPKEIFEQLNINNPQFMEFSSLEQYGVLTESIMVTGQPKPIFPRLDSEAEIAYIKESMQPPATEEEKEEIPSKPQIDIKDFDKVEIKAATIINAEHVKKSDKLLKIQVDLDSEQRQIVSGIAKFYTPDDIIGKKVAVVTNLKPAKLMGQKSEGMILSAEKDGVLTLVSLPSAIPNGAVIK
What is called Km is the substrate concentration at which the rate is half of its maximum. What is called kcat is the number of substrate molecules converted per active site and unit of time at saturation. As usually defined, the kcat/Km is the turnover number divided by the Michaelis constant. Turning to B1, the Km in series [1] worked out at 10 µM; in series [3], 20 µM; in [5], 810 µM. Further, the figures for the kcat in [1] and in [3] were 0.124 s⁻¹ and 14 s⁻¹, respectively. In addition, the kcat/Km came to 12000 M⁻¹ s⁻¹ in series [2], 700000 M⁻¹ s⁻¹ in series [4] and 17000 M⁻¹ s⁻¹ in [6].

B2: Methionine--tRNA ligase (Staphylococcus aureus subsp. aureus MW2), Q8NY00 I57N,G54S (protein)
chain: MAKETFYITTPIYYPSGNLHIGHAYSTVAGDVIARYKRMQGYDVRYLTGTDEHSQKNQEKAQKAGKTEIEYLDEMIAGIKQLWAKLEISNDDFIRTTEERHKHVVEQVFERLLKQGDIYLGEYEGWYSVPDETYYTESQLVDPQYENGKIIGGKSPDSGHEVELVKEESYFFNISKYTDRLLEFYDQNPDFIQPPSRKNEMINNFIKPGLADLAVSRTSFNWGVHVPSNPKHVVYVWIDALVNYISALGYLSDDESLFNKYWPADIHLMAKEIVRFHSIIWPILLMALDLPLPKKVFAHGWILMKDGKMSKSKGNVVDPNILIDRYGLDATRYYLMRELPFGSDGVFTPEAFVERTNFDLANDLGNLVNRTISMVNKYFDGELPAYQGPLHELDEEMEAMALETVKSYTESMESLQFSVALSTVWKFISRTNKYIDETTPWVLAKDDSQKDMLGNVMAHLVENIRYAAVLLRPFLTHAPKEIFEQLNINNPQFMEFSSLEQYGVLTESIMVTGQPKPIFPRLDSEAEIAYIKESMQPPATEEEKEEIPSKPQIDIKDFDKVEIKAATIINAEHVKKSDKLLKIQVDLDSEQRQIVSGIAKFYTPDDIIGKKVAVVTNLKPAKLMGQKSEGMILSAEKDGVLTLVSLPSAIPNGAVIK
Regarding B2, the Km in series [7] stood at 0.41 µM; in series [8] it was 360 µM; in [12], 765 µM. Also, the kcat is 0.002 s⁻¹ in series [7] and 6 s⁻¹ in series [8]. The figures for the kcat/Km in series [9], in series [10] and in series [11] were 8000 M⁻¹ s⁻¹, 5000 M⁻¹ s⁻¹ and 20000 M⁻¹ s⁻¹, respectively.
